Assay [1] relates to Nucleic Acid. In words: Stimulation of in vitro Topoisomerase II-Linked DNA Complex Formation and Interference with Etoposide-Induced Cleavage at concentration 50 uM. The class given is functional. The procedure, abridged:
(§1)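 Buffer: 30 mM Tris-HCl pH 7.6, 60 mM KCl, 8 mM MgCl2, 3 mM ATP, 15 mM β-mercaptoethanol and 30 μg/mL BSA, with 4 U topoisomerase II. Reactions ran 30 min at 37 °C. Protein-linked DNA was K+/SDS-precipitated and counted (cpm), mean ± SD of 2–4 determinations.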

Assay [2] deals with KB. In words: Growth inhibitory activity (antiproliferative) against KB/7d cell lines. The assay is classed as functional, cell-based. The settings on record: Homo sapiens. The procedure, abridged:
(§2)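 Cells (50 000 or 5000 per well) were seeded and left overnight. Compound was diluted from DMSO stocks into medium at 2× final and added in duplicate. After 2 days the cells were trypsinized and suspended in PBS with 0.5% trypan blue. Viable cells, those not staining blue, were counted by hemacytometer. IC50 was read graphically. KB/7d is an etoposide-selected multidrug-resistant subclone with reduced topoisomerase II.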

In assay [3] the test system is KB. In words: Growth inhibitory activity (antiproliferative) against KB cell lines. The assay is classed as functional, cell-based. The settings on record: Homo sapiens. The procedure, abridged:
as §2

Assay [4] in a line: The differential toxicity ratio was defined as IC50(KB/7d)/IC50(KB). The class given is functional. A digest of the protocol: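 The ratio IC50(KB/7d)/IC50(KB) uses IC50s from 2-day treatments scored by trypan-blue-excluding hemacytometer counts. KB/7d is an etoposide-selected subclone with reduced topoisomerase II.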
Assay [5] concerns Nucleic Acid. In words: Stimulation of in vitro Topoisomerase II-Linked DNA Complex Formation and Interference with Etoposide-Induced Cleavage at concentration 100 uM. The class given is functional. The procedure, abridged:
as §1

The subject of assay [6] is Nucleic Acid. In words: Stimulation of in vitro Topoisomerase II-Linked DNA Complex Formation and Interference with Etoposide-Induced Cleavage at concentration 1 uM. The assay is classed as functional. The procedure, abridged:
as §1

Take `COc1cc([C@@H]2c3cc(O)c(O)cc3[C@@H](Nc3ccc([N+](=O)[O-])cc3)[C@H]3COC(=O)[C@H]23)cc(OC)c1O`: the cpm in assay [1] was 661. For the same molecule, the IC50 in assay [2] was 16.6 µM; in assay [3], 0.42 µM. For the same molecule, the Ratio in assay [4] was determined as 39.

For the molecule `COc1cc([C@@H]2c3cc4c(cc3[C@@H](O[C@@H]3O[C@@H]5CO[C@@H](C)O[C@H]5[C@H](O)[C@H]3O)[C@H]3COC(=O)[C@H]23)OCO4)cc(OC)c1O` [ETOPOSIDE], the cpm was 2460 in assay [1], 1840 in assay [5] and 216 in assay [6]. The IC50 in assay [2] came to 23.8 µM; in assay [3], 0.164 µM. Moreover, in assay [4], the Ratio was found to be 145.

On to `COc1cc([C@@H]2c3cc4nc5cc(Cl)c(Cl)cc5nc4cc3[C@@H](Nc3ccc([N+](=O)[O-])cc3)[C@H]3COC(=O)[C@H]23)cc(OC)c1O`, for which the cpm came to 103 in assay [1], 101 in assay [5] and 105 in assay [6]. Also, the IC50 in assay [2] worked out at 10.6 µM; in assay [3], 0.48 µM. Besides, the Ratio in assay [4] came to 22.

As for `COc1cc([C@@H]2c3cc4nc5cc(Cl)c(Cl)cc5nc4cc3[C@H](O)[C@H]3COC(=O)[C@H]23)cc(OC)c1OC`, the IC50 stood at 9.2 µM in assay [2] and 13.3 µM in assay [3].

`COc1cc([C@@H]2c3cc4c(cc3[C@@H](Nc3ccc([N+](=O)[O-])cc3)[C@H]3COC(=O)[C@H]23)OCO4)cc(OC)c1O`: in assay [1], the cpm was 2930. Further, the figures for the IC50 in assay [2] and in assay [3] were 0.55 µM and 0.032 µM, respectively. For the same molecule, the Ratio in assay [4] stood at 17 KB 7d-1.

`COc1cc([C@@H]2c3cc4nc5cc6ccccc6cc5nc4cc3[C@@H](Nc3ccc([N+](=O)[O-])cc3)[C@H]3COC(=O)[C@H]23)cc(OC)c1O`: in assay [3], the IC50 is 6.63 µM. In other words, the single-digit micromolar range.

`COc1cc([C@@H]2c3cc4nc5ccccc5nc4cc3[C@@H](Nc3ccc([N+](=O)[O-])cc3)[C@H]3COC(=O)[C@H]23)cc(OC)c1O`: the cpm in assay [1] is 309; in assay [5], 446; in assay [6], 320. In addition, the values for the IC50 in assay [2] and in assay [3] were 0.56 µM and 0.11 µM, respectively. For the same molecule, the Ratio in assay [4] came to 5.

`COc1cc([C@@H]2c3cc4nc5ccccc5nc4cc3[C@H](O)[C@H]3COC(=O)[C@H]23)cc(OC)c1OC`: the concentration for half-maximal inhibition (IC50) in assay [2] stood at 6.21 µM; in assay [3], 23.4 µM.

Source of the values: ChEMBL document CHEMBL1129535, “Antitumor agents. 164. Podophenazine, 2'',3''-dichloropodophenazine, benzopodophenazine, and their 4 beta-p-nitroaniline derivatives as novel DNA topoisomerase II inhibitors” (J Med Chem, 1996).
